Assay results gathered from unrelated publications.
ABL1 Y253F phosphorylated: Tyrosine-protein kinase ABL1, phosphorylated (ABL1, Homo sapiens, UniProt P00519, Y253F)
ABL1 Q252H: Tyrosine-protein kinase ABL1 (ABL1, Homo sapiens, UniProt P00519, Q252H)
ABL1 non-phosphorylated: Tyrosine-protein kinase ABL1, non-phosphorylated (ABL1, Homo sapiens, UniProt P00519)
ABL1 phosphorylated: Tyrosine-protein kinase ABL1, phosphorylated (ABL1, Homo sapiens, UniProt P00519)
ABL1 F317L non-phosphorylated: Tyrosine-protein kinase ABL1, non-phosphorylated (ABL1, Homo sapiens, UniProt P00519, F317L)
ABL1 M351T phosphorylated: Tyrosine-protein kinase ABL1, phosphorylated (ABL1, Homo sapiens, UniProt P00519, M351T)

The remaining binding of `COc1cccc(CNC(=O)c2nc3scc(COCc4ccc(C(=O)O)cc4)c3c(=O)[nH]2)c1` is reported as 84.6% (ABL1 Y253F phosphorylated; cell-free assay; competition with immobilised ligand; 1 µM).
With `c1cnn2ncc(-c3ccnc(N4CCC45COC5)n3)c2c1` the remaining binding was 66% (Tyrosine-protein kinase ABL1 (ABL1, Homo sapiens, UniProt P00519, H396P); binding; 1 µM).
`CC(C)(O)c1cncc(-c2nc3ccc(F)cc3n2C2CC2)c1` has a remaining binding of 85% (Tyrosine-protein kinase ABL1, non-phosphorylated (ABL1, Homo sapiens, UniProt P00519, H396P); cell-free assay; competition with immobilised ligand; 1 µM).
For `C[C@H]1CCN(c2nccc(-c3cnn4ncccc34)n2)C1`, the remaining binding was 84% (ABL1 Q252H; binding; 1 µM).
`CC(=O)N1CCC(c2ccc(C(=O)NC3=NCCN3)cc2C(F)(F)F)CC1` gave a remaining binding of 95% (ABL1 non-phosphorylated; cell-free assay; competition with immobilised ligand; 1 µM).
With `CN(C)c1ncc(F)c(-c2cnn3ncccc23)n1` the remaining binding was 82% (ABL1 phosphorylated; binding; 1 µM).
`O=C(Nc1c[nH]nc1C(=O)NC1CCNCC1)c1cc(F)cc(F)c1` has a remaining binding of 100% (ABL1 phosphorylated; binding; competition with immobilised ligand; 1 µM).
With `COc1cnc(Nc2cccc(S(N)(=O)=O)c2)nc1N1CCN(c2ccccc2)C(=O)C1` the remaining binding was 97% (Tyrosine-protein kinase ABL1, phosphorylated (ABL1, Homo sapiens, UniProt P00519, H396P); binding; competition with immobilised ligand; 1 µM).
With `O=C(NCCCN1CCOCC1)c1ccc(Nc2nccc(-c3cc4ccccc4s3)n2)cc1` the remaining binding was 90% (ABL1 F317L non-phosphorylated; binding; competition with immobilised ligand; 1 µM).
With `C=CC(=O)N1CCC(C(=O)NCC(=O)N2CCN(c3nc(-c4cnc(N)nc4C(F)F)nc(N4CCOCC4)n3)CC2)CC1` the remaining binding was 80% (ABL1 non-phosphorylated; binding; competition with immobilised ligand; 1 µM).
With `Cc1cnc(Nc2ccc(C(=O)N3CCC(N4CCCC4)CC3)cc2)nc1-c1cc2ccccc2s1` the remaining binding was 100% (Tyrosine-protein kinase ABL1, non-phosphorylated (ABL1, Homo sapiens, UniProt P00519, F317I); binding; competition with immobilised ligand; 1 µM).
`N[C@@H]1CCN(c2nccc(-c3cnn4ncccc34)n2)C1` gave a remaining binding of 74% (ABL1 Q252H; binding; 1 µM).
With `Nc1ncc2c(n1)-c1c([nH]c3ccc(C#CC4CC4)cc13)CCCC2` the remaining binding was 95% (ABL1 Y253F phosphorylated; binding; competition with immobilised ligand; 1 µM).
The remaining binding of `COC(=O)Nc1nc2ccc(C(=O)c3ccccc3)cc2[nH]1` is reported as 2% (ABL1 non-phosphorylated; cell-free assay; competition with immobilised ligand; 10 µM).
`CNC(=O)Nc1ccc2c(c1)[C@@]1(CC2)OC(=O)N(CC(=O)N(Cc2ccc(F)cc2)[C@@H](C)C(F)(F)F)C1=O` gave a remaining binding of 100% (ABL1 Y253F phosphorylated; cell-free assay; competition with immobilised ligand; 1 µM).
`COc1ncc2cc3ccccc3nc2c1C#N` has a remaining binding of 92% (ABL1 Y253F phosphorylated; cell-free assay; competition with immobilised ligand; 5 µM).
`COc1cc(-c2cn(C3CCc4ccccc4N(CC(F)(F)F)C3=O)nn2)ccc1-n1ccc(C)n1` (stereo not drawn) has a remaining binding of 87% (ABL1 Y253F phosphorylated; cell-free assay; competition with immobilised ligand; 1 µM).
With `CN(C)c1nccc(-c2cnc3ncccn23)n1` the remaining binding was 52% (Tyrosine-protein kinase ABL1 (ABL1, Homo sapiens, UniProt P00519, T315I); binding; 1 µM).
`FC(F)(F)Oc1cccc(-c2cnc3ccc(-c4ccncc4)nn23)c1` gave a remaining binding of 68% (ABL1 non-phosphorylated; cell-free assay; competition with immobilised ligand; 5 µM).
`F[C@@H]1CCN(c2nccc(-c3cnn4ncccc34)n2)C1` has a remaining binding of 100% (Tyrosine-protein kinase ABL1 (ABL1, Homo sapiens, UniProt P00519, E255K); binding; 1 µM).
With `CC(C)(C)c1ccc(-c2nc(CBr)nn2-c2cccc(O)c2)cc1` the remaining binding was 85% (ABL1 phosphorylated; cell-free assay; competition with immobilised ligand; 10 µM).
`O=C(c1ccc(Nc2nccc(-c3cc4ccccc4s3)n2)cc1)N1CCC(N2CCCC2)CC1` has a remaining binding of 17% (ABL1 M351T phosphorylated; binding; competition with immobilised ligand; 1 µM).
`C[C@@H](c1ccc(-n2cnc3c(N)ncnc32)cc1)N1CCc2nn(C)c(Cc3ccccc3)c2C1=O` gave a remaining binding of 62% (Tyrosine-protein kinase ABL1, phosphorylated (ABL1, Homo sapiens, UniProt P00519, F317I); binding; competition with immobilised ligand; 0.1 µM).
`CN(C)CC#Cc1ccc(OCCCc2sc(N3CCc4cccc(C(=O)Nc5nc6ccccc6s5)c4C3)nc2C(=O)O)c(F)c1` has a remaining binding of 92% (Tyrosine-protein kinase ABL1, phosphorylated (ABL1, Homo sapiens, UniProt P00519, T315I); cell-free assay; competition with immobilised ligand; 1 µM).
With `CCN1CCN(Cc2ccc(C(=O)Nc3ccc(C)c(Oc4ccc5c(c4)CC(=O)N5)c3)cc2C(F)(F)F)CC1` the remaining binding was 38% (ABL1 Y253F phosphorylated; binding; competition with immobilised ligand; 1 µM).
For `O=C(NCCCN1CCOCC1)c1ccc(Nc2ncc(Cl)c(-c3ccc(Cl)s3)n2)cc1`, the remaining binding was 37% (Tyrosine-protein kinase ABL1, phosphorylated (ABL1, Homo sapiens, UniProt P00519, E255K); binding; competition with immobilised ligand; 1 µM).
`CN(c1nccc(-c2cnn3ncccc23)n1)C1CC1` has a remaining binding of 99% (ABL1 phosphorylated; binding; 1 µM).
The remaining binding of `CN1CCN(c2ccc(Nc3nccc(-c4ccccc4)n3)cc2C(F)(F)F)CC1` is reported as 15% (Tyrosine-protein kinase ABL1 (ABL1, Homo sapiens, UniProt P00519, M351T); binding; 10 µM).
With `CN1CCN(c2cnc3c(C4CCN(C(=O)c5ccc(OC(F)(F)F)cc5N)CC4)ncnc3c2)CC1` the remaining binding was 91% (ABL1 non-phosphorylated; cell-free assay; competition with immobilised ligand; 1 µM).
`O=C(NCC1CCOCC1)c1n[nH]cc1NC(=O)c1c(F)cccc1F` has a remaining binding of 88% (Tyrosine-protein kinase ABL1, phosphorylated (ABL1, Homo sapiens, UniProt P00519, F317L); binding; competition with immobilised ligand; 1 µM).
With `CNC(=O)[C@@H]1CC[C@@H](n2c(-c3ccc4cnccc4c3)nc3ccc(C(=O)NCc4cccc(C(N)=O)c4)cc32)C1` the remaining binding was 97% (ABL1 F317L non-phosphorylated; binding; competition with immobilised ligand; 1 µM).
For `O=C(c1ccc(Nc2ncc(Cl)c(-c3ccc(Cl)s3)n2)cc1)N1CCC(N2CCCC2)CC1`, the remaining binding was 0% (Tyrosine-protein kinase ABL1, non-phosphorylated (ABL1, Homo sapiens, UniProt P00519, T315I); binding; competition with immobilised ligand; 1 µM).
The remaining binding of `CS(=O)(=O)NCC[C@H](NC(=O)c1cncc2c1cnn2-c1ccc(F)cc1)c1ccnc(S(C)(=O)=O)c1` is reported as 95% (ABL1 Y253F phosphorylated; cell-free assay; competition with immobilised ligand; 1 µM).
`c1cncc(-c2cccc(Nc3nccc(NC4CCCCC4)n3)c2)c1` has a remaining binding of 38% (ABL1 M351T phosphorylated; binding; competition with immobilised ligand; 10 µM).
`O=C(c1ccc(Nc2ncc(Cl)c(-c3cc4ccccc4s3)n2)cc1)N1CCC(N2CCCC2)CC1` gave a remaining binding of 63% (ABL1 F317L non-phosphorylated; binding; competition with immobilised ligand; 1 µM).
`COc1cnc(Nc2cccc(S(N)(=O)=O)c2)nc1N1CCN(c2ccccc2)CC1` gave a remaining binding of 70% (ABL1 non-phosphorylated; binding; competition with immobilised ligand; 1 µM).
